Data published in ChEMBL document CHEMBL5058577, “EUbOPEN Chemogenomics Library 2 (Multiplex)” (2022).

Tested on: Fibroblast
Test: Multiplex assay against human fibroblast
Format: toxicity, cell-based
Method in brief: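 At seeding, live cells were stained with Hoechst33342, BioTracker Green Microtubule Cytoskeleton Dye, MitoTracker Red and Annexin V Alexa Fluor 680. After compound addition they were imaged on a CQ1 microscope at 37°C and 5% CO2, and CellPathfinder machine-learning gating sorted them into Hoechst high-intensity objects or normal cells, with normal cells further split into healthy, pyknosed or fragmented nuclei and pyknosed cells into mitotic or apoptotic. Tubulin, mitochondrial-mass and membrane-permeability phenotypes are given as per cents of cells with healthy nuclei.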

[1] = 12 h, 1 µM, compound concentration 1 uM, replicate 1
[2] = 12 h, 1 µM, compound concentration 1 uM, replicate 2
[3] = 12 h, 10 µM, compound concentration 10 uM, replicate 1
[4] = 12 h, 10 µM, compound concentration 10 uM, replicate 2
[5] = 24 h, 1 µM, compound concentration 1 uM, replicate 1
[6] = 24 h, 1 µM, compound concentration 1 uM, replicate 2
[7] = 24 h, 10 µM, compound concentration 10 uM, replicate 1
[8] = 24 h, 10 µM, compound concentration 10 uM, replicate 2
[9] = 48 h, 1 µM, compound concentration 1 uM, replicate 1
[10] = 48 h, 1 µM, compound concentration 1 uM, replicate 2
[11] = 48 h, 10 µM, compound concentration 10 uM, replicate 1
[12] = 48 h, 10 µM, compound concentration 10 uM, replicate 2

## Cl.Cl.OCCOCCN1CCN(C(c2ccccc2)c2ccc(Cl)cc2)CC1 (configuration not stated) [HYDROXYZINE HYDROCHLORIDE]
[1]
  Population Apoptotic (%): 43%
  Population Fragmented Nuclei (%): 11%
  Population Healthy Nuclei (%): 75%
  Population Hoechst High Intensity Objects (%): 1%
  Population Membrane Permeable-Phenotype (%): 0%
  Population Mitochondria Different-Phenotype (%): 4%
  Population Mitotic Cells (%): 56%
  Population Normal (%): 98%
  Population Pyknosed Nuclei (%): 13%
  Population Tubulin-Different-Phenotype (%): 25%
  Total Cell Count: 177
[2]
  Population Apoptotic (%): 51%
  Population Fragmented Nuclei (%): 22%
  Population Healthy Nuclei (%): 57%
  Population Hoechst High Intensity Objects (%): 7%
  Population Membrane Permeable-Phenotype (%): 8%
  Population Mitochondria Different-Phenotype (%): 6%
  Population Mitotic Cells (%): 48%
  Population Normal (%): 92%
  Population Pyknosed Nuclei (%): 20%
  Population Tubulin-Different-Phenotype (%): 46%
  Total Cell Count: 155
[3]
  Population Apoptotic (%): 47%
  Population Fragmented Nuclei (%): 27%
  Population Healthy Nuclei (%): 58%
  Population Hoechst High Intensity Objects (%): 2%
  Population Membrane Permeable-Phenotype (%): 0%
  Population Mitochondria Different-Phenotype (%): 14%
  Population Mitotic Cells (%): 52%
  Population Normal (%): 97%
  Population Pyknosed Nuclei (%): 14%
  Population Tubulin-Different-Phenotype (%): 45%
  Total Cell Count: 247
[4]
  Population Apoptotic (%): 40%
  Population Fragmented Nuclei (%): 19%
  Population Healthy Nuclei (%): 47%
  Population Hoechst High Intensity Objects (%): 7%
  Population Membrane Permeable-Phenotype (%): 7%
  Population Mitochondria Different-Phenotype (%): 6%
  Population Mitotic Cells (%): 59%
  Population Normal (%): 92%
  Population Pyknosed Nuclei (%): 32%
  Population Tubulin-Different-Phenotype (%): 58%
  Total Cell Count: 178
[5]
  Population Apoptotic (%): 30%
  Population Fragmented Nuclei (%): 9%
  Population Healthy Nuclei (%): 78%
  Population Hoechst High Intensity Objects (%): 1%
  Population Membrane Permeable-Phenotype (%): 2%
  Population Mitochondria Different-Phenotype (%): 6%
  Population Mitotic Cells (%): 70%
  Population Normal (%): 98%
  Population Pyknosed Nuclei (%): 12%
  Population Tubulin-Different-Phenotype (%): 30%
  Total Cell Count: 163
[6]
  Population Apoptotic (%): 44%
  Population Fragmented Nuclei (%): 26%
  Population Healthy Nuclei (%): 54%
  Population Hoechst High Intensity Objects (%): 5%
  Population Membrane Permeable-Phenotype (%): 5%
  Population Mitochondria Different-Phenotype (%): 3%
  Population Mitotic Cells (%): 55%
  Population Normal (%): 94%
  Population Pyknosed Nuclei (%): 18%
  Population Tubulin-Different-Phenotype (%): 47%
  Total Cell Count: 154
[7]
  Population Apoptotic (%): 51%
  Population Fragmented Nuclei (%): 28%
  Population Healthy Nuclei (%): 62%
  Population Hoechst High Intensity Objects (%): 1%
  Population Membrane Permeable-Phenotype (%): 1%
  Population Mitochondria Different-Phenotype (%): 10%
  Population Mitotic Cells (%): 48%
  Population Normal (%): 98%
  Population Pyknosed Nuclei (%): 9%
  Population Tubulin-Different-Phenotype (%): 47%
  Total Cell Count: 284
[8]
  Population Apoptotic (%): 36%
  Population Fragmented Nuclei (%): 29%
  Population Healthy Nuclei (%): 50%
  Population Hoechst High Intensity Objects (%): 9%
  Population Membrane Permeable-Phenotype (%): 6%
  Population Mitochondria Different-Phenotype (%): 6%
  Population Mitotic Cells (%): 63%
  Population Normal (%): 90%
  Population Pyknosed Nuclei (%): 20%
  Population Tubulin-Different-Phenotype (%): 66%
  Total Cell Count: 198
[9]
  Population Apoptotic (%): 60%
  Population Fragmented Nuclei (%): 17%
  Population Healthy Nuclei (%): 68%
  Population Hoechst High Intensity Objects (%): 4%
  Population Membrane Permeable-Phenotype (%): 0%
  Population Mitochondria Different-Phenotype (%): 3%
  Population Mitotic Cells (%): 39%
  Population Normal (%): 95%
  Population Pyknosed Nuclei (%): 13%
  Population Tubulin-Different-Phenotype (%): 31%
  Total Cell Count: 175
[10]
  Population Apoptotic (%): 42%
  Population Fragmented Nuclei (%): 34%
  Population Healthy Nuclei (%): 56%
  Population Hoechst High Intensity Objects (%): 3%
  Population Membrane Permeable-Phenotype (%): 2%
  Population Mitochondria Different-Phenotype (%): 5%
  Population Mitotic Cells (%): 57%
  Population Normal (%): 96%
  Population Pyknosed Nuclei (%): 9%
  Population Tubulin-Different-Phenotype (%): 44%
  Total Cell Count: 155
[11]
  Population Apoptotic (%): 80%
  Population Fragmented Nuclei (%): 22%
  Population Healthy Nuclei (%): 69%
  Population Hoechst High Intensity Objects (%): 4%
  Population Membrane Permeable-Phenotype (%): 0%
  Population Mitochondria Different-Phenotype (%): 7%
  Population Mitotic Cells (%): 19%
  Population Normal (%): 95%
  Population Pyknosed Nuclei (%): 8%
  Population Tubulin-Different-Phenotype (%): 62%
  Total Cell Count: 272
[12]
  Population Apoptotic (%): 37%
  Population Fragmented Nuclei (%): 36%
  Population Healthy Nuclei (%): 47%
  Population Hoechst High Intensity Objects (%): 6%
  Population Membrane Permeable-Phenotype (%): 11%
  Population Mitochondria Different-Phenotype (%): 2%
  Population Mitotic Cells (%): 62%
  Population Normal (%): 94%
  Population Pyknosed Nuclei (%): 15%
  Population Tubulin-Different-Phenotype (%): 57%
  Total Cell Count: 200
